In ChEMBL document CHEMBL4196155 (J Med Chem, 2018):
pIC50, pKi: −log10 of the molar value. The source made the active and inactive calls. The calls are words filed in the database; no cut-off is given here.

Legend:
[1] = tested on: Oryctolagus cuniculus; experiment: Reduction in hypertonic saline solution-induced elevated intraocular pressure in New Zealand White rabbit at 1 mM dosed topically before hypertonic saline solution injection measured after 60 mins; assay type: functional, organism-based
Procedure, shortened: (§1)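 Male SPF New Zealand albino rabbits, 2–2.5 kg, four per compound. 0.05 mL of 1 mM solution in 0.9% NaCl, 0.1% DMSO, 0.1% EtOH was dropped into one eye, vehicle into the other, before intravitreal 0.1 mL 5% hypertonic saline. IOP was read by tonometry after oxybuprocaine 0.2% once the rise had stabilised at 30–40 mm Hg, then after treatment. Analysis by 2-way ANOVA with Bonferroni.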

[2] = tested on: Oryctolagus cuniculus; experiment: Reduction in hypertonic saline solution-induced elevated intraocular pressure in New Zealand White rabbit at 1 mM dosed topically before hypertonic saline solution injection measured after 120 mins; assay type: functional, organism-based; procedure, shortened: as §1
[3] = target: T1, Melatonin receptor type 1A (Homo sapiens, UniProt P48039); experiment: Intrinsic agonist activity at human MT1 receptor expressed in […] NIH/3T3 cell membranes assessed as induction of G protein activation incubated for 30 mins by [35S]GTPgammaS binding assay relative to melatonin; assay type: functional
Procedure, shortened: (§2)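 NIH3T3 membranes bearing cloned human MT1 or MT2 (15–25 μg protein) incubated 30 min at 30 °C with [35S]GTPγS 0.3–0.5 nM, GDP 50 μM, NaCl 100 mM, MgCl2 3 mM. […] Maximal stimulation above basal was divided by that of 100 nM MLT in the same experiment. Run in triplicate.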

[4] = target: T1, Melatonin receptor type 1A; experiment: biochemical
[5] = target: T2, Melatonin receptor type 1B (Homo sapiens, UniProt P49286); experiment: biochemical
T2 sequence (P49286 whole entry): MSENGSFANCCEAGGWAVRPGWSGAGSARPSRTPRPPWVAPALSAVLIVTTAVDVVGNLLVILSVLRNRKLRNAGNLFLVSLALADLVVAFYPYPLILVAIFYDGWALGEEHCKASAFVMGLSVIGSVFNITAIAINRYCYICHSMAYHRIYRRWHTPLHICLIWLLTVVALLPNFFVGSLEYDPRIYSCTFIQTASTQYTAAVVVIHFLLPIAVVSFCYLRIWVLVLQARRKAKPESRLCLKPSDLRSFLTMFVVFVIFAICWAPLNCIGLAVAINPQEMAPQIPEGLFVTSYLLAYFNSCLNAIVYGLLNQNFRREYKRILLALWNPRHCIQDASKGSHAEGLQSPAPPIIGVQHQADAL

[6] = target: T3, Fatty-acid amide hydrolase 1 (Rattus norvegicus, UniProt P97612); experiment: Inhibition of FAAH1 in Wistar rat brain homogenates using [3H]anandamide as substrate incubated for 30 mins by liquid scintillation counting method
T3 sequence (P97612 whole entry): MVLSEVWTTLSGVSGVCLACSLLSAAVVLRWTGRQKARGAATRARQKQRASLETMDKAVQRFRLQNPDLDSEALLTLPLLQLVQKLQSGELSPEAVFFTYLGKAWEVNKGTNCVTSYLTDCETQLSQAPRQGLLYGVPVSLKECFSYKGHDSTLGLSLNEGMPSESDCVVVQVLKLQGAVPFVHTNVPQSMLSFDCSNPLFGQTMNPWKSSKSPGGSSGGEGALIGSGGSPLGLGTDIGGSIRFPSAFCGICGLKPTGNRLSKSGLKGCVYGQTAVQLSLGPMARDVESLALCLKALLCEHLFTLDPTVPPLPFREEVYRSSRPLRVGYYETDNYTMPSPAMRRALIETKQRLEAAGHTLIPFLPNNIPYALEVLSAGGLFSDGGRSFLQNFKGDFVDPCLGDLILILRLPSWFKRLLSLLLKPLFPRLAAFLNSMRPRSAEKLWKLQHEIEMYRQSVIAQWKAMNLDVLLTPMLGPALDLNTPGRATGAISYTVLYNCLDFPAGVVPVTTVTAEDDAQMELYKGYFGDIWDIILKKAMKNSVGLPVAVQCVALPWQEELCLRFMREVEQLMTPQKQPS
Procedure, shortened: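 Wistar rat brain homogenised in ice-cold Tris 50 mM pH 7.5 with 0.32 M sucrose, spun 1,000 × g 10 min at 4 °C; supernatant used. Homogenate (50 μg protein) incubated 30 min at 37 °C in Tris 50 mM pH 7.5, 0.05% fatty-acid-free BSA, 10 μM anandamide plus [3H]anandamide (20,000 cpm), varying compound concentrations, final DMSO 1%. Stopped with CHCl3/MeOH 1:1; aqueous [3H]ethanolamine counted. IC50 from at least two determinations.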

[7] = target: T4, Melatonin receptor type 1B (Homo sapiens) (UniProt P49286); experiment: Intrinsic agonist activity at human MT2 receptor expressed in […] NIH/3T3 cell membranes assessed as induction of G protein activation incubated for 30 mins by [35S]GTPgammaS binding assay relative to melatonin; assay type: functional; procedure, shortened: as §2
T4 sequence (whole entry): T2 sequence (P49286 whole entry)

[8] = tested on: Oryctolagus cuniculus; experiment: Reduction in hypertonic saline solution-induced elevated intraocular pressure in New Zealand White rabbit at 1 mM dosed topically before hypertonic saline solution injection measured after 240 mins; assay type: functional, organism-based; procedure, shortened: as §1

T1 sequence (P48039 whole entry): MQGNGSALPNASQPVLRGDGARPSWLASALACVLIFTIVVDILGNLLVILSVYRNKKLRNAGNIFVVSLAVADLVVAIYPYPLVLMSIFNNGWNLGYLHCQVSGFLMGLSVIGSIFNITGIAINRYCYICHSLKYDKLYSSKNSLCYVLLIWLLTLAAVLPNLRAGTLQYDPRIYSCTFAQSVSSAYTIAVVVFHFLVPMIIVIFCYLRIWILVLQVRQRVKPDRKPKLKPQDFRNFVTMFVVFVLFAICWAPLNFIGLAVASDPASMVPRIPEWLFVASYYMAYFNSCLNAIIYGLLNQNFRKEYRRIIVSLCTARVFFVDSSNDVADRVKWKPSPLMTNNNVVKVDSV

Row | Structure (SMILES) | Activity [1] | Activity [2] | Intrinsic activity [3] | pKi [4] | pKi [5] | pIC50 [6] | Intrinsic activity [7] | Activity [8]
1 | NC(=O)c1cccc(-c2cccc(OC(=O)NC3CCCCC3)c2)c1 | Active | inactive |  |  |  |  |  | 
2 | CC(=O)NCCN(C)c1cccc(OCCCCNC(=O)Oc2cccc(-c3ccccc3)c2)c1 |  |  | 0.64 | 7.89 | 7.35 | 8.84 | 0.39 | 
3 | CC(=O)NCCN(C)c1cccc(OCCCCCCNC(=O)Oc2cccc(-c3cccc(C(N)=O)c3)c2)c1 | inactive | Active | 0.79 | 7.41 | 7.81 | 9.37 | 1.01 | 
4 | CCC(=O)NCCN(C)c1cccc(OCCCCCCNC(=O)Oc2cccc(-c3ccccc3)c2)c1 |  |  | 0.77 | 7.79 | 7.72 | 8.51 | 0.88 | 
5 | CC(=O)NCCN(C)c1cccc(OCCCCCCCCNC(=O)Oc2cccc(-c3ccccc3)c2)c1 | inactive | Active | 0.85 | 7.50 | 7.49 | 9.20 | 0.96 | 
6 | CC(=O)NCCN(C)c1cccc(OCCCCOc2cccc(O)c2)c1 |  |  | 0.27 | 6.73 | 6.22 |  | 0.18 | 
7 | CC(=O)NCCc1c[nH]c2ccc(OCCCCCCCCNC(=O)Oc3cccc(-c4ccccc4)c3)cc12 | Active | inactive | 0.73 | 8.31 | 8.20 | 8.40 | 0.53 | inactive
8 | CC(=O)NCCN(C)c1cccc(OCCCCCCNC(=O)Oc2cccc(-c3ccccc3)c2)c1 |  |  | 0.7 | 7.67 | 7.48 | 8.87 | 0.75 | 
9 | CC(=O)NCCN(C)c1cccc(OCCCCCCN)c1 |  |  | 0.34 | 6.35 | 6.40 |  | 0.08 | 
10 | CC(=O)NCCN(C)c1cccc(OCCCCCCOc2cccc(OC(=O)NC3CCCCC3)c2)c1 |  |  | 0.71 | 7.56 | 6.53 | 6.71 | 0.71 | 
11 | CC(=O)NCCc1c(Br)[nH]c2ccc(OCCCCCCNC(=O)Oc3cccc(-c4ccccc4)c3)cc12 |  | Active | 0.73 | 9.11 | 8.77 | 9.07 | 0.97 | Active
12 | CC(=O)NCCN(C)c1cccc(OCCCCCCNC(=O)Oc2cccc(-c3cccc(O)c3)c2)c1 | inactive | Active | 0.89 | 7.53 | 7.57 | 9.44 | 0.94 | 
13 | COc1ccc2[nH]cc(CCNC(C)=O)c2c1 | Active | inactive |  |  |  |  |  | 
14 | CC(=O)NCCN(C)c1cccc(OCCCCOc2cccc(OC(=O)NC3CCCCC3)c2)c1 |  |  | 0.07 | 7.46 | 7.27 | 6.74 | 0.05 | 
15 | CC(=O)NCCN(C)c1cccc(OCCCCCCOc2cccc(O)c2)c1 |  |  | 0.62 | 7.23 | 6.48 |  | 0.57 | 
16 | CC(=O)NCCN(C)c1cccc(OCCCCN)c1 |  |  | 0.32 | 5.51 | 4.89 |  | 0.35 | 
17 | CC(=O)NCCc1c[nH]c2ccc(OCCCCCCNC(=O)Oc3cccc(-c4ccccc4)c3)cc12 | Active | inactive | 0.73 | 8.22 | 8.34 | 8.62 | 1.02 | inactive
